Measured values: ChEMBL document CHEMBL1131591, “2-Fluoro-4-pyridinylmethyl analogues of linopirdine as orally active acetylcholine release-enhancing agents with good efficacy and duration of action” (J Med Chem, 1998)

Experiments:
[1] = organism: Rattus norvegicus; test: Compound was tested in vitro for its ability to enhance the K+-stimulated release of [3H]acetylcholine from rat hippocampal slices preloaded with [3H]-Choline.; type: functional; conditions: Hippocampus
Method in brief: (§1)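 Superfused rat hippocampal slices preloaded with [3H]choline. Release evoked for 4 min at two points (S1, S2) by raising K+ in the medium to 25 mM. Compound added after S1 and kept in the medium through S2. Enhancement taken as the S2/S1 ratio, expressed as percent of control (control = 100%). EC50 taken as the concentration giving 50% of the compound's peak efficacy. At least three determinations per point.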

[2] = organism: Rattus norvegicus; test: Compound was tested in vitro for its ability to enhance the K+-stimulated release of [3H]acetylcholine from rat hippocampal slices preloaded with [3H]choline at 10 uM; type: functional, Hippocampus; method in brief: as §1
[3] = tested on: Rattus norvegicus; test: Compound was tested in vivo for microdialysis ACh release after peroral administration of 10 mg/kg methocel; type: functional; conditions: route oral
Method in brief: (§2)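 Freely moving rats under brain microdialysis. Dialysate injected onto HPLC every 20 min to measure ACh. Compound or vehicle given orally after the fourth 20-min collection, usually 14 collections in total. Vehicle was water or a suspension in […] methocel in water, bead-milled overnight. Peak reported as percent increase over baseline (control = 0). Duration is the number of consecutive minutes at significance.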

[4] = tested on: Rattus norvegicus; test: Compound was tested in vivo for microdialysis ACh release after peroral administration of 20 mg/kg methocel at the duration of 140 minutes; type: functional; conditions: route oral; method in brief: as §2
[5] = tested on: Rattus norvegicus; test: Compound was tested in vivo for microdialysis ACh release after peroral administration of 5 mg/kg suspended in water at the duration of 20 minutes; type: functional; conditions: route oral; method in brief: as §2
[6] = tested on: Rattus norvegicus; test: Compound was tested in vivo for microdialysis ACh release after peroral administration of 10 mg/kg suspended in methocel at the duration of 80 minutes; type: functional; conditions: route oral; method in brief: as §2
[7] = organism: Rattus norvegicus; test: Compound was tested in vitro for its ability to enhance the K+-stimulated release of [3H]acetylcholine from rat hippocampal slices preloaded with [3H]choline at 3 uM; type: functional, Hippocampus; method in brief: as §1
[8] = tested on: Rattus norvegicus; test: Compound was tested in vivo for microdialysis ACh release after peroral administration of 5 mg/kg methocel at the duration of >80 minutes; type: functional; conditions: route oral; method in brief: as §2
[9] = tested on: Rattus norvegicus; test: Compound was tested in vivo for microdialysis ACh release after peroral administration of 1 mg/kg suspended in methocel at the duration of 120 minutes; type: functional; conditions: route oral; method in brief: as §2
[10] = organism: Rattus norvegicus; test: Compound was tested in vitro for its ability to enhance the K+-stimulated release of [3H]acetylcholine from rat hippocampal slices preloaded with [3H]-Choline at 1 uM; type: functional, Hippocampus; method in brief: as §1
[11] = tested on: Rattus norvegicus; test: Compound was tested in vivo for microdialysis ACh release after peroral administration of 5 mg/kg methocel at the duration of 100 minutes; type: functional; conditions: route oral; method in brief: as §2
[12] = tested on: Rattus norvegicus; test: Compound was tested in vivo for microdialysis ACh release after peroral administration of 0.5 mg/kg suspended in methocel; type: functional; conditions: route oral; method in brief: as §2
[13] = tested on: Rattus norvegicus; test: Compound was tested in vivo for microdialysis ACh release after peroral administration of 1 mg/kg methocel at the duration of >120 minutes; type: functional; conditions: route oral; method in brief: as §2
[14] = tested on: Rattus norvegicus; test: Compound was tested in vivo for microdialysis ACh release after peroral administration of 10 mg/kg water at the duration of >40 minutes; type: functional; conditions: route oral; method in brief: as §2
[15] = tested on: Rattus norvegicus; test: Compound was tested in vivo for microdialysis ACh release after peroral administration of 5 mg/kg suspended in water; type: functional; conditions: route oral; method in brief: as §2
[16] = tested on: Rattus norvegicus; test: Compound was tested in vivo for microdialysis ACh release after peroral administration of 10 mg/kg water at the duration of 100 minutes; type: functional; conditions: route oral; method in brief: as §2

SMILES: O=C1N(c2ccccc2)c2ccccc2C1(Cc1ccnc(F)c1)Cc1ccnc(F)c1
- EC50 [1]: 15200 nM
- Control [2]: 326%
- Increase over control [3]: 44%

SMILES: O=C1N(c2ccccc2)c2ccccc2C1(Cc1ccncc1)Cc1ccncc1 [LINOPIRDINE]
- EC50 [1]: 4500 nM
- Control [2]: 337%
- Increase over control [4]: 117%
- Increase over control [5]: 50%
- Increase over control [6]: 65%

SMILES: Fc1cc(CC2(Cc3ccnc(F)c3)c3ccccc3-c3ncccc32)ccn1
- EC50 [1]: 1600 nM
- Control [7]: 440%
- Increase over control [8]: 201%
- Increase over control [9]: 74%

SMILES: O=C1c2ccccc2C(Cc2ccncc2)(Cc2ccnc(F)c2)c2ccccc21
- EC50 [1]: 410 nM
- Control [10]: 452%
- Increase over control [11]: 75%

SMILES: O=C1c2ccccc2C(Cc2ccnc(F)c2)(Cc2ccnc(F)c2)c2ccccc21
- EC50 [1]: 830 nM
- Control [7]: 413%
- Increase over control [12]: 40%
- Increase over control [13]: 115%

SMILES: Fc1cc(CC2(Cc3ccncc3)c3ccccc3-c3ncccc32)ccn1 (configuration not stated)
- EC50 [1]: 1080 nM
- Increase over control [14]: 52%
- Increase over control [15]: 47%
- Control [2]: 317%

SMILES: O=C1c2ccccc2C(Cc2ccncc2)(Cc2ccncc2)c2ccccc21
- EC50 [1]: 450 nM
- Increase over control [15]: 18%
- Control [2]: 600%
- Increase over control [16]: 127%

SMILES: c1ccc2c(c1)-c1ncccc1C2(Cc1ccncc1)Cc1ccncc1
- EC50 [1]: 4120 nM
- Control [2]: 725%

SMILES: O=C1N(c2ccccc2)c2ccccc2C1(Cc1ccncc1)Cc1ccnc(F)c1 (configuration not stated)
- EC50 [1]: 10000 nM
- Control [2]: 433%
- Increase over control [3]: 27%
